The text below walks through data of PubChem BioAssay.

A short description of experiment [1]: Her2 expression decrease, cell viability multiplex – SKBR3 breast tumor cells, AlphaScreen, ATP viability, primary screen (AID 461;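 active = Her2 level under about 52% in both replicate screens, with viability over 70% of control, limit read from the data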;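 as to Her2 level: lower value means less Her2 protein in the cells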;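 as to viability: percent of carrier control wells set as 100% viability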). As to conditions: SKBR3 Her2 protein level, 18-24 h, measured here: SKBR3 viability, ATP luminescence, at 10 µM.
Experiment [2] addresses Receptor tyrosine-protein kinase erbB-2 (Homo sapiens) (UniProt P04626). The experiment is described as above. As to conditions: 18-24 h, at 10 µM, stronger effect = lower value.
The nature of experiment [3]: reduced viability of SK-BR-3 breast cancer cells – cell-based, 24 h, human, pilot screen (AID 572;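 active = viability at or below 10% of carrier control in both of two separate runs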;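 also: compound exposure lasted between 18 and 24 h rather than exactly 24 h; 100% = carrier-treated control wells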). To be noted: SK-BR-3 viability, CellTiter-Glo luminescence, at 10 µM, stronger effect = lower value.
Experiment [4] in a line: HUVEC growth inhibition – cell-based, human, primary screen (AID 575;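 active = viability at or below 30% in both replicate assays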;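 also: 100% = median of untreated cell wells with 0.1% DMSO on each plate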). As to conditions: HUVEC proliferation, CellTiter-Glo luminescence, 72 h; at 10 µM; stronger effect = lower value. Put shortly: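 material = primary HUVEC, no more than 12 passages | input = 1250 cells per well | controls = vehicle and MePR control wells | measured by = CTG luminescence | times = 72 h compound incubation | format = collagen-coated 384-well format | read-out = % viability vs DMSO wells | doses = single 10 µM dose, 0.1% DMSO, from 5x medium stock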
On the technique in general: ATP-based viability assays read luminescence as a measure of living cells.

Experiment [5] in a line: H69AR cell proliferation blockers – human, duplicate replicates, primary screen (AID 580;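 active = viability at or under a set limit in both replicates, limit being median viability minus 3 SD, cut at about 48% in these data, passing the limit was not always enough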;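 also: 100% = mean luminescence of untreated wells and 0% = no signal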). To be noted: H69AR lung tumor cells viability, ATP luminescence, 72 h; at 10 µM; stronger effect = lower value.
Experiment [6] is described as follows: MRP1 drug-resistance reversers in H69AR cells – cell-based, doxorubicin co-treatment, pilot screen (AID 601;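 active = viability loss from added drug above about 55%, and viability with drug at most 40%, in both replicates, limit read from the data, passing the limit was not always enough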). To be noted: CellTiter-Glo, 72 h, at 10 µM; for differential viability (reversal): stronger effect = higher value.
Experiment [7] can be described thus: yeast transport mutant growth inhibition pilot in 384-well plates, post-Golgi transport modulator project (AID 636; in the data active = inhibition above about 31%). To be noted: absorbance 615 nm, about 18 h, stronger effect = higher value.
Experiment [8] is described as follows: growth suppression of yeast trafficking mutant, preliminary HTS, modulators of trafficking downstream of Golgi apparatus project, 1536-format plate, OD 615 nm (AID 637). To be noted: yeast transport mutant growth, absorbance 615 nm, 18 h; stronger effect = higher value.
Where [9] appears, read: H69AR cells + 2 uM doxorubicin, measured here: viability with 2 uM doxorubicin, stronger effect = lower value.
[10] abbreviates: H69AR cells, compound alone cytotoxicity.

Activity calls are given as the source filed them. Rule as the data show it, unless noted: active = inhibition above about 30%; inactive = the rest.

Sequence of Receptor tyrosine-protein kinase erbB-2 (Homo sapiens) (P04626 whole entry, looked up): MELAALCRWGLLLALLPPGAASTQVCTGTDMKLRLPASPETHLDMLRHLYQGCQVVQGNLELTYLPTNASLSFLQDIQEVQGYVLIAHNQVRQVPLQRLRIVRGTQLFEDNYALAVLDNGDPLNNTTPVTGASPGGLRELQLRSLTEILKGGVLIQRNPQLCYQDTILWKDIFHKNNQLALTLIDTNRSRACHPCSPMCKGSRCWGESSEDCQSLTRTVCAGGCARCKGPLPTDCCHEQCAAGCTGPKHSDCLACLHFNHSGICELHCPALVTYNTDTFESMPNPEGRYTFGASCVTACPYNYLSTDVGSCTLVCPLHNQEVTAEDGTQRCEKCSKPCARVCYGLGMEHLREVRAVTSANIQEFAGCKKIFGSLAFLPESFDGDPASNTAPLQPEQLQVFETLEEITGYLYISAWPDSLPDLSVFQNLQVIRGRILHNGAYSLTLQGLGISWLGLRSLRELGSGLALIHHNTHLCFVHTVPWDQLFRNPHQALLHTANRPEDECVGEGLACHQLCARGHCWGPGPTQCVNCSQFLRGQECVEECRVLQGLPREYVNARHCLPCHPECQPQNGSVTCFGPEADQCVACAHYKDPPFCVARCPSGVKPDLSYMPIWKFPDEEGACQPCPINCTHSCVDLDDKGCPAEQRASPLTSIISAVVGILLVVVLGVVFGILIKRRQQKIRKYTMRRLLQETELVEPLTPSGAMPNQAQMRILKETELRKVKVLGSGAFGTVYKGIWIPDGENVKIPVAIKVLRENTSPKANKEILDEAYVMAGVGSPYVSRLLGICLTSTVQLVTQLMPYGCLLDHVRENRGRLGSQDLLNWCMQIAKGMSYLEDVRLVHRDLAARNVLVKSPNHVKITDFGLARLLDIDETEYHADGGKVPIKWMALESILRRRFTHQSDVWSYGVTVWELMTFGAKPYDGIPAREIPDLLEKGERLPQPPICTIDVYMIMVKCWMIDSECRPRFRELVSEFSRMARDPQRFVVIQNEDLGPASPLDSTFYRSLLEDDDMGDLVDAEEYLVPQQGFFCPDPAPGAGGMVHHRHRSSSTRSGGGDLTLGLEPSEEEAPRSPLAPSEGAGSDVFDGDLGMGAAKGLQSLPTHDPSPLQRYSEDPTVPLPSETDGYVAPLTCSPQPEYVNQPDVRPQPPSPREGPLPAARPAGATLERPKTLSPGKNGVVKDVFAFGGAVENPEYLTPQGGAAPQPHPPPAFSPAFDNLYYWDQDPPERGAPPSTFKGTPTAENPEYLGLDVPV

Turning to `COc1ncnc2c1N=C1CC(C)(C)CC(N)=C1S2`, the viability is 92.5% in experiment [1]; 92.5% (inactive) in experiment [3]; 99% (inactive) in experiment [4]; 87.5% (inactive) in experiment [5]; 82.8% in experiment [6] (setting [9]); 87.5% in experiment [6] (setting [10]). Further, in experiment [2], the Her2 level was 86% (inactive). Also, the differential viability (reversal) in experiment [6] (H69AR cells + 2 uM doxorubicin) was 4.68% (inactive). Moreover, the inhibition in experiment [7] is -5.07% (inactive); in experiment [8], -2.3% (inactive).
In the case of `COc1ccc(-c2cc3nc4n(c(=O)c3s2)CCC4)cc1`, the viability in experiment [1] was 129%; in experiment [3], 129% (inactive); in experiment [4], 103% (inactive); in experiment [5], 84.1% (inactive); in experiment [6] (setting [9]), 88.9%; in experiment [6] (setting [10]), 84.1%. The Her2 level in experiment [2] is 101% (inactive). The differential viability (reversal) in experiment [6] (H69AR cells + 2 uM doxorubicin) was -4.84% (inactive). Further, the inhibition in experiment [7] was -5% (inactive); in experiment [8], 3.44% (inactive).
For the compound `CNC(=O)c1nnn(Cc2ccccc2)c1NC(C)=O`, the viability in experiment [1] is 97.5%; in experiment [3], 97.5% (inactive); in experiment [4], 104% (inactive); in experiment [5], 88.9% (inactive); in experiment [6] (setting [9]), 96.1%; in experiment [6] (setting [10]) it was 88.9%. Besides, the Her2 level in experiment [2] was 105% (inactive). For the same compound, in experiment [6] (H69AR cells + 2 uM doxorubicin), the differential viability (reversal) is -7.25% (inactive). The figures for the inhibition in experiment [7] and in experiment [8] were 1.35% (inactive) and 12.5% (inactive), respectively.
In the case of `O=C(COC(=O)c1cncc(Br)c1)NCCC1=CCCCC1`, the viability is 93.5% in experiment [1]; 93.5% (inactive) in experiment [3]; 101% (inactive) in experiment [4]; 97.5% (inactive) in experiment [5]; 88.4% in experiment [6] (setting [9]); 97.5% in experiment [6] (setting [10]). In experiment [2], the Her2 level was 93% (inactive). The differential viability (reversal) in experiment [6] (H69AR cells + 2 uM doxorubicin) was 9.04% (inactive). In addition, the inhibition was -1.28% (inactive) in experiment [7] and -1.33% (inactive) in experiment [8].
`CN(C)c1ccc(CNCCC2(O)CCOC(C)(C)C2)cc1` (stereo not given): the viability in experiment [1] was 89%; in experiment [3], 89% (inactive); in experiment [4], 95.3% (inactive); in experiment [5] it was 102% (inactive); in experiment [6] (setting [9]) it was 95%; in experiment [6] (setting [10]), 102%. The Her2 level in experiment [2] was 86% (inactive). Besides, the differential viability (reversal) in experiment [6] (H69AR cells + 2 uM doxorubicin) was 7.18% (inactive). Moreover, the inhibition in experiment [7] was -6.08% (inactive); in experiment [8] it was 1.64% (inactive).
`CCCOC(=O)CSc1nc(N)c(C#N)c(CC)c1C#N`: the viability is 99.5% in experiment [1]; 99.5% (inactive) in experiment [3]; 105% (inactive) in experiment [4]; 94.6% (inactive) in experiment [5]; 93.9% in experiment [6] (setting [9]); 94.6% in experiment [6] (setting [10]). Also, the Her2 level in experiment [2] is 116% (inactive). Also, the differential viability (reversal) in experiment [6] (H69AR cells + 2 uM doxorubicin) was 0.73% (inactive). Also, the inhibition in experiment [7] was 2% (inactive); in experiment [8], 0.16% (inactive).
On to `COc1cccc(OCC(O)CN2CCN(CCO)CC2)c1` (stereo not given), for which the viability in experiment [1] is 92.5%; in experiment [3], 92.5% (inactive); in experiment [4], 101% (inactive); in experiment [5], 93.2% (inactive); in experiment [6] (setting [9]), 91.6%; in experiment [6] (setting [10]), 93.2%. In experiment [2], the Her2 level was 96% (inactive). Besides, the differential viability (reversal) in experiment [6] (H69AR cells + 2 uM doxorubicin) was 1.65% (inactive). The inhibition is 1.18% (inactive) in experiment [7] and 6.39% (inactive) in experiment [8].
Consider `Cc1ccc(S(=O)(=O)N(CC(=O)NCc2ccco2)Cc2ccccc2F)cc1`, for which the viability in experiment [1] was 92%; in experiment [3], 92% (inactive); in experiment [4], 104% (inactive); in experiment [5] it was 107% (inactive); in experiment [6] (setting [9]), 85.5%; in experiment [6] (setting [10]) it was 107%. Besides, the Her2 level in experiment [2] was 108% (inactive). Besides, in experiment [6] (H69AR cells + 2 uM doxorubicin), the differential viability (reversal) is 21.3% (inactive). In addition, the figures for the inhibition in experiment [7] and in experiment [8] were -2.67% (inactive) and -5.97% (inactive), respectively.
For `CC(C)C(NC(=O)OCc1ccccc1)C(=O)OCC(=O)NCc1ccco1` (stereo not given), the viability in experiment [1] was 100%; in experiment [3], 100% (inactive); in experiment [4], 86.2% (inactive); in experiment [5], 85.3% (inactive); in experiment [6] (setting [9]), 77.6%; in experiment [6] (setting [10]) it was 85.3%. Also, the Her2 level in experiment [2] was 108% (inactive). Also, the differential viability (reversal) in experiment [6] (H69AR cells + 2 uM doxorubicin) was 7.68% (inactive). Besides, the inhibition was -1.18% (inactive) in experiment [7] and -11.3% (inactive) in experiment [8].
Take `CCC(=O)Nc1ccc2nc(SCC(=O)N3CCCC3)sc2c1`: the viability in experiment [1] was 97.5%; in experiment [3], 97.5% (inactive); in experiment [4] it was 114% (inactive); in experiment [5] it was 94.1% (inactive); in experiment [6] (setting [9]), 88.5%; in experiment [6] (setting [10]) it was 94.1%. The Her2 level in experiment [2] was 100% (inactive). The differential viability (reversal) in experiment [6] (H69AR cells + 2 uM doxorubicin) was 5.62% (inactive). For the same compound, the inhibition in experiment [7] is 2.67% (inactive); in experiment [8], 38.4% (active).
As for `COc1ccccc1N=Cc1nc(-c2ccccc2)oc1OC(C)=O`, the viability in experiment [1] is 99%; in experiment [3], 99% (inactive); in experiment [4] it was 79.2% (inactive); in experiment [5], 63.1% (inactive); in experiment [6] (setting [9]) it was 76.8%; in experiment [6] (setting [10]), 63.1%. Further, in experiment [2], the Her2 level is 82.5% (inactive). The differential viability (reversal) in experiment [6] (H69AR cells + 2 uM doxorubicin) is -13.8% (inactive). Further, the inhibition was -4.61% (inactive) in experiment [7] and -2.38% (inactive) in experiment [8].
As to `O=C(Nc1ccccc1C(=O)N1CCCCCC1)c1cccc(S(=O)(=O)N2CCOCC2)c1`, the viability was 95.5% in experiment [1]; 95.5% (inactive) in experiment [3]; 94.1% (inactive) in experiment [4]; 95.5% (inactive) in experiment [5]; 103% in experiment [6] (setting [9]); 95.5% in experiment [6] (setting [10]). Further, the Her2 level in experiment [2] is 96% (inactive). Moreover, the differential viability (reversal) in experiment [6] (H69AR cells + 2 uM doxorubicin) is -7.13% (inactive). Besides, the inhibition in experiment [7] was -1.84% (inactive); in experiment [8], -1.45% (inactive).
For `Cc1cccc(CCNC(=O)C2CCCN(S(=O)(=O)c3cnc[nH]3)C2)c1` (stereo not given), the viability in experiment [1] was 99.5%; in experiment [3], 99.5% (inactive); in experiment [4], 103% (inactive); in experiment [5], 89.4% (inactive); in experiment [6] (setting [9]), 86.2%; in experiment [6] (setting [10]), 89.4%. In experiment [2], the Her2 level is 106% (inactive). Further, in experiment [6] (H69AR cells + 2 uM doxorubicin), the differential viability (reversal) is 3.16% (inactive). The figures for the inhibition in experiment [7] and in experiment [8] were -4.93% (inactive) and -1.97% (inactive), respectively.
As for `CC1CCCCC1NC(=O)c1nn(C)c(=O)c2ccccc12` (stereo not given), the viability is 88% in experiment [1]; 88% (inactive) in experiment [3]; 90.4% (inactive) in experiment [4]; 89.2% (inactive) in experiment [5]; 75.8% in experiment [6] (setting [9]); 89.2% in experiment [6] (setting [10]). Further, the Her2 level in experiment [2] was 104% (inactive). Further, in experiment [6] (H69AR cells + 2 uM doxorubicin), the differential viability (reversal) is 13.3% (inactive). Moreover, the values for the inhibition in experiment [7] and in experiment [8] were -1.69% (inactive) and -10% (inactive), respectively.
`CCOC(=O)c1ccc(NC(=O)CCc2nc(-c3cccc(C)c3)no2)cc1`: the viability in experiment [1] is 114%; in experiment [3], 114% (inactive); in experiment [4] it was 40.8% (inactive); in experiment [5], 86.2% (inactive); in experiment [6] (setting [9]), 99.1%; in experiment [6] (setting [10]), 86.2%. In experiment [2], the Her2 level was 97.5% (inactive). Also, the differential viability (reversal) in experiment [6] (H69AR cells + 2 uM doxorubicin) was -12.8% (inactive). In addition, the inhibition was 0.41% (inactive) in experiment [7] and 13% (inactive) in experiment [8].

Usually viability stands for a read-out of living cells in per cent, often relative to untreated cells. What is called inhibition is the drop in the measured response relative to a control, in per cent.
